Compounds with a hit are over-represented: about 2.5% of the library has one in this group of screens.
HTRA1 inhibitor – HTRA1 (human) protease inhibition. Q92743. 340,000 tested, 0.5% active. recombinant HTRA1, FP-rhodamine activity-based probe, fluorescence polarization. inhibition, % at 5.96 µM; in the data active = inhibition above about 36%;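 also: 0% = enzyme with DMSO and 100% = wells lacking enzyme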
mABHD4 FP – inhibits mouse alpha/beta hydrolase domain 4. Q8VD66. purified mABHD4, FP-Rh probe fluorescence polarization. inhibition, % at 8.92 µM. 370,000 tested, 0.54% active. AID 720543;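 active = inhibition exceeding the mean over every tested compound plus 3 SD, cut at about 30% in these data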;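 also: 0% = plate median of compound wells and 100% = S159A mutant with DMSO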
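Test system: mABHD4 protein; Read-out basis: % inhibition; Incubation: 45 min + 60 min at 25 °C; Repeats: single replicate; Technique: fluorescence polarization with parallel and perpendicular emission, 525/598 nm; Compound: 8.92 µM, single dose; Benchmarks: full inhibition S159A mutant plus DMSO, zero as sample-well median.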
SIAE primary – inhibitors of human sialic acid acetylesterase SIAE; Q9HAT2; SIAE FP-Rh probe binding, fluorescence polarization; inhibition, % at 9.66 µM; 370,000 tested, 0.69% active; AID 1053197;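 active = inhibition above a cutoff: mean of compounds within the control limits plus 3 SD of those, cut at about 17% in these data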;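 also: 0% = plate median of compound wells and 100% = probe without SIAE protein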
Target sequence (Q9HAT2 whole entry, looked up): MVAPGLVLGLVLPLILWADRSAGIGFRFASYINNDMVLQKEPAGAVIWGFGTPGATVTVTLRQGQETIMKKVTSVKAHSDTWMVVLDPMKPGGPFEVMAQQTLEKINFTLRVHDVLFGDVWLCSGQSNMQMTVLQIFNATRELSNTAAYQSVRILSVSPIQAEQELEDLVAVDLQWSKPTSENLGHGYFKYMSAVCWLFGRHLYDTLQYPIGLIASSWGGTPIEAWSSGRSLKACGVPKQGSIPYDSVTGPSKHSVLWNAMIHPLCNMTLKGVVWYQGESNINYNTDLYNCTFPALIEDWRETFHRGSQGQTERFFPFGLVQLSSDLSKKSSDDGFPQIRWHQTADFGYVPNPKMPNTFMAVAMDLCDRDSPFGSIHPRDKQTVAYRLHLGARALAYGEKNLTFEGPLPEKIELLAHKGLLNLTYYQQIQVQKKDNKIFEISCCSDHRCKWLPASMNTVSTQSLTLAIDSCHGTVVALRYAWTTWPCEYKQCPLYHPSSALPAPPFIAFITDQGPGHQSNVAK
PRMT1 inh – blocks human protein arginine methyltransferase 1; recombinant PRMT1, activity-based probe fluorescence polarization; Q99873; 370,000 tested, 1.3% active; inhibition, % at 2.79 µM;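 active = inhibition above about 21% made by adding two undisclosed values, limit read from the data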
TCR CD3 inh – human TCR-CD3 binding inhibition; TAMRA-labeled TCR probe fluorescence, biochemical; inhibition, % at 9.4 µM; 360,000 tested, 0.37% active; AID 651800; in the data active = inhibition above about 19%;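 also: recombinant mutant TCR 2C K166C tagged with TAMRA read by polarization; 0% = receptor in buffer alone and 100% = receptor with positive control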
PRMT1 inh conf – PRMT1 (human) inhibition, FP confirmation | shares compounds with PRMT1 inh | recombinant His-PRMT1, activity-based probe fluorescence polarization | inhibition, % at 2.79 µM | 3,300 tested, 42% active;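 active = mean inhibition across replicates above the hit cutoff derived for the earlier primary screen, cut at about 22% in these data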
* = called active by the depositor; · = not tested or not shown.

SMILES	HTRA1 inhibitor	mABHD4 FP	SIAE primary	PRMT1 inh	TCR CD3 inh	PRMT1 inh conf
O=C(Cn1nc(-c2ccccc2)c2ccccc2c1=O)Nc1ccc(F)cc1	-2	-4	-4	-8	-3	·
OCCN(CCO)c1nc(N2CCCCC2)c2nc(N(CCO)CCO)nc(N3CCCCC3)c2n1	5	-4	1	57*	-1	75*
COc1ccccc1Cc1c(-c2ccco2)nc2cc(C)c(Br)c(C)n12	·	11	4	32*	2	25*
O=C(/C=C/c1ccccc1Cl)c1ccc(O)cc1	-13	-23	-9	3	0	·
Cc1nn(C)c(Sc2ccccc2N)c1[N+](=O)[O-]	2	2	12	71*	2	52*
CC(=O)Nc1ccc2nc(-c3cccs3)[nH]c2c1	-4	7	-6	1	-5	·
COc1ccc(-n2sc3ccccc3c2=O)cc1	2	16	12	82*	-2	82*
O=C(/C=C/c1ccco1)Nc1cccc(C(=O)Nc2ccccc2C(=O)O)c1	-77	-61	-64	26*	6	46*
O=C(O)c1cccc2c1C(=O)c1ccc(N3CCCC3)cc1S2(=O)=O	-3	-13	-11	27*	1	30*
O=C(COC(=O)CNC(=O)c1ccco1)Nc1ncc(Cl)cc1Cl	7	3	-6	35*	8	16
O=C(CCc1ccccc1)NNC(=O)c1ccccc1C(=O)O	8	7	-2	-1	8	·
CN1C(=O)CC(=O)N(C)c2cc(S(=O)(=O)N(C)Cc3ccccc3)ccc21	-4	-3	0	54*	2	36*
Cc1ccc(OCc2nnc(SCC(=O)Nc3cccc4ccccc34)n2Cc2ccco2)cc1	·	-13	-12	3	·	·
Cc1ccc(-n2c(C)cc(=O)cc2C)c(C)c1	1	-2	3	3	4	·
Nc1ccc(C(=O)O)c(O)c1	6	15	7	16	-5	·
COc1ccc(C(=O)NNC(=O)c2ccc3ccccc3c2)cc1	0	-3	-4	0	5	·
CC(C)(C)OC(=O)NCCc1nnc(SCC(=O)c2ccc(Cl)cc2)o1	1	2	2	0	6	·
CSc1nnc(N2C(=O)C(O)=C(C(=O)c3ccco3)C2c2ccc(F)cc2)s1 (centres undefined)	-1	-6	-3	43*	-22	11
O=C(NCc1ccc2c(c1)OCO2)c1nc(S(=O)(=O)Cc2ccccc2F)ncc1Cl	-2	4	1	29*	-5	22*
O=C(COC(=O)C1CC(=O)N(c2ccccc2)C1)c1ccccc1 (centres undefined)	0	-4	14	-4	7	·
Cc1ccc(C2/C(=C(/O)c3ccc(Br)cc3)C(=O)C(=O)N2Cc2ccco2)o1 (centres undefined)	17	28	7	35*	0	10
Cc1ccc(-n2c(SCC(=O)Nc3ccc4c(c3)OCCO4)nnc2-c2cnccn2)cc1	·	5	4	-4	·	·
CC1CC(C)CN(C(=O)c2ccc(-c3ccc([N+](=O)[O-])cc3)o2)C1 (centres undefined)	-12	26	3	35*	-10	18
O=C(CSc1nnc(-c2cc3ccccc3cc2O)n1Cc1ccco1)N1CCc2ccccc2C1	-17	-8	-10	32*	-4	5
CCOc1ccc(N2C(=O)CC(NCCc3ccc(S(N)(=O)=O)cc3)C2=O)cc1 (centres undefined)	6	4	7	53*	5	3
SMILES	HTRA1 inhibitor	mABHD4 FP	SIAE primary	PRMT1 inh	TCR CD3 inh	PRMT1 inh conf
COc1ccccc1-n1c(SCC(=O)NCc2ccc3c(c2)OCO3)nc2cc([N+](=O)[O-])ccc21	-17	4	8	84*	1	26*
Cc1ccc(NC(=O)OC2CCC23CCCCC3)cc1 (centres undefined)	·	2	0	-2	·	·
COc1cc(OC)cc(C(=O)NCC(=O)N2CCN(c3ccc(O)cc3)CC2)c1	3	5	4	25*	-9	1
Cc1cccc(C(=O)Nc2c(-c3ccc(C(F)(F)F)cc3)nc3ncccn23)c1	·	-2	2	1	·	·
CN(C)CCn1nnnc1SCC1=C(C(=O)O)N2C(=O)[C@@H](NC(=O)Cc3csc(N)n3)[C@H]2SC1	4	6	4	46*	13	9
COC(=O)[C@]12C[C@H](CC(=O)NCc3cccs3)C(=O)N(Cc3ccco3)C1=C[C@H](C1CCCC1)O[C@@H]2C	·	-5	8	-5	·	·
CCC(CC)c1nnc(NC(=O)COc2ccc3c(c2)OCO3)s1	0	-7	4	42*	-4	-1
CC(=O)c1cc(NC(=O)c2ccc(C)cc2)c(=O)oc1C	2	-5	2	33*	-2	-6
Cc1ccc(-c2n[nH]c(=O)c3ccccc23)cc1N	4	-1	7	0	13	·
S=C(Nc1ccccc1Br)OCCN1CCCC12CCC(c1ccccc1)CC2 (centres undefined)	·	5	-4	35*	·	31*
CCn1c2ccccc2c2cc(NC(=O)CSc3nnc(-c4ccccc4)n3Cc3ccco3)ccc21	·	17	12	80*	·	65*
COc1ccc(CCNC2CC(=O)N(CCc3ccccc3)C2=O)cc1OC (centres undefined)	3	8	0	42*	3	-2
COCCN(C)Cc1nc(C(c2ccccc2)c2ccccc2)no1	4	0	-2	-2	3	·
NC(=O)c1ccc(NC(=O)COC(=O)c2ccccc2SCC(=O)N2CCCC2)cc1	2	4	-2	9	8	·
O=S(=O)(Nc1ccc(Cl)cc1)c1ccc(N2CCOCC2)c(NC(=S)NCCN2CCOCC2)c1	-3	0	2	49*	8	74*
CCCCNC(=O)C1(C(=O)c2ccc(OC)cc2)CC(C(=O)OCC)=NO1 (centres undefined)	·	5	3	-1	·	·
COC(=O)C1CN(Cc2cn(CCOC(C)=O)nn2)CCS(=O)(=O)N1Cc1ccc(Cl)cc1 (centres undefined)	·	1	-8	4	·	·
COC(=O)[C@@]12CCCCC3=C1N(CCC3)C(=O)[C@H]2CC(=O)NCCCCc1ccccc1	·	2	7	0	·	·
C=CCN1C(=O)[C@@H](CC(=O)N2CCC(c3ccccc3)CC2)[C@]2(C(=O)OCC)CCCCC/C=C/12	·	2	-1	-4	·	·
O=C(CSc1ccc(-c2ccco2)nn1)c1ccc(F)cc1	21	22	5	54*	9	13
COc1cc(NC(=O)CSc2ncnc3sc4c(c23)CCCC4)c(C(=O)O)cc1OC	0	11	-3	32*	6	7
Cc1ccc(/C=C2/NC(=O)N(Cc3ccccc3F)C2=O)o1	5	3	9	83*	-3	10
Cc1ccc2c(c1)[C@H]1[C@H](CO2)[C@H](c2ccccc2)[C@]2(C)C(=O)N(Cc3ccc(F)cc3)CC(=O)N12	-30	-11	-6	38*	0	11

Screens (PubChem)
